Data: publication PMC5367588 (International Journal of Nanomedicine, 2017)
Values belong to the molecule of their own block, whether it stands above or below them.

Columns and labels:
[1] = system: HepG2, MCF-7, and SW480 cells; assay: In vitro cytotoxicity; assay type: cell-based; conditions: MTT assay, three cell lines, 48 h
Outline: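 Cells grown in RPMI 1640 or L-15 with 10% FBS were seeded at 5,000 cells/well and left to attach overnight. Graded concentrations of test compound were applied in quintuplicate for 48 h at 37°C and 5% CO2. MTT was added for 4 h and absorbance read at 490 nm. IC50 was taken as the concentration giving 50% growth inhibition; the assay was run three times.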

[2] = Characterization of compound F self-assembly micelles; assay type: physicochemical; conditions: in water
[3] = Drug release from conjugates in plasma; assay type: in vitro ADME, human; conditions: for amount of compound B released from the conjugate: plasma
Outline: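 Conjugate stock (5.0 mg/mL) was added to human serum to 0.5 mg/mL final, with camptothecin internal standard at 1.0 µg/mL final, at 37°C. Samples were taken from 0.5 to 48 h, protein-precipitated with acetonitrile, centrifuged, dried under N2 at 40°C and reconstituted in acetonitrile. Analysis was by UPLC/MS against serum standards of 0.5–1,000 ng/mL using the internal standard method.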

[4] = Drug release from conjugates in phosphate-buffered saline; assay type: physicochemical
Outline: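 Conjugate at 0.5 mg/mL final in 0.01 mol/L PBS at pH 3.0, 4.0, 5.0, 6.0 and 7.4, held at 37°C for 48 h. Supernatants were analysed by UPLC/MS in MRM mode using the 477.0/433.1 transition for the released ester.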

[5] = system: tumor-bearing nude mouse models; assay: In vivo antitumor efficacy; design: species or system mice; conditions: for tumor growth inhibition effect (TIR): tail vein injection, equivalent to 5.0 mg/kg 10-HCPT once a day for 14 days, n=8
Outline: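 Dosing began in tumor-bearing nude mice once tumors reached ~50–100 mm3; groups (n=8) were balanced for weight and tumor size. Mice received saline, commercial parent-drug injection 5.0 mg/kg, or conjugate 35.1 mg/kg (parent-equivalent 5.0 mg/kg) by tail vein once daily for 14 days. Tumor volume (a×b²/2) was measured every 2 days; toxicity was judged from behaviour and weight loss.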

[6] = In vivo pharmacokinetics and biodistribution; design: species or system tumor-bearing nude mice; conditions: for AUC0–inf / MRT0–inf: i.v. 5.0 mg/kg 10-HCPT injection or 35.1 mg/kg compound F solution, mice, n=6; for T2/1: blood circulation, i.v. single dose equal to 10-HCPT 5 mg/kg, tumor-bearing mice; for AUC(0-inf) / MRT inf: female, BALB/c (nude), mouse, iv, 5 mg/kg
Outline: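 Tumor-bearing nude mice (n=6 per group) got one i.v. dose of free parent drug 5 mg/kg or parent-equivalent conjugate. Orbital blood was taken from 10 min to 48 h, and heart, liver, spleen, lung, kidney, brain and tumor were collected. Plasma or saline tissue homogenate was hydrolysed with 0.1 N NaOH (37°C, 20 min), then neutralised with HCl. Camptothecin internal standard was added before acetonitrile extraction. Parent drug was quantified by UPLC/MS and PK parameters derived with software.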

[7] = Water solubility of the prodrug; assay type: physicochemical; conditions: prodrug relative to 10-HCPT
[8] = once a day for 14 days, tail vein

Molecule: 5-carbonyl caproic acid
cytotoxicity (in words) [1]: almost no cytotoxicity

Molecule: 10-HCPT-thiosemicarbazide-PEG2000-MeO conjugate [compound F]
concentration at which conjugates self-assemble into micelles [2]: 7500 µg/mL | amount of compound B released from the conjugate ([3]; 37°C, after 1 h): 5% | amount of compound B released from the conjugate ([3]; 37°C, after 4 h): 15% | amount of compound B released from the conjugate ([3]; after 48 h): < 30% | stability (in words) ([3]; rat plasma): good stability | amount of compound B released from the conjugate ([4]; PBS pH 5.0, 37°C, after 4 h): ~100% | amount of compound B released from the conjugate ([4]; PBS pH 7.4, 37°C, after 1 h): 2% | amount of compound B released from the conjugate ([4]; PBS pH 7.4, 37°C, after 4 h): 8% | amount of compound B released from the conjugate ([4]; pH 7.4 PBS, after 48 h): < 30% | stability (in words) ([4]; phosphate-buffered saline (pH 7.4)): good stability | body weight change (in words) [5, 8]: did not cause significant loss of body weight | tumor volume (in words) ([5]; once a day for 14 days, tail vein, P<0.05): significantly smaller than that of the group treated with either saline or 10-HCPT solution | tumor growth inhibition effect (TIR) [5]: 82.66%±7.175 | cytotoxicity (in words) [1]: strongest cytotoxicity | AUC0–inf ([6]; Heart): 3,795.7±1,539.3 µg/L h | MRT0–inf ([6]; Heart): 4.379 ± 1.171 h | AUC0–inf ([6]; Kidney): 1,260.4±585.8 µg/L h | MRT0–inf ([6]; Kidney): 2.948 ± 0.548 h | AUC0–inf ([6]; Liver): 52,688.4±3,111.2 µg/L h | MRT0–inf ([6]; Liver): 10.07 ± 0.957 h | AUC0–inf ([6]; Lung): 293,117.9±31,343.1 µg/L h | MRT0–inf ([6]; Lung): 6.96 ± 0.178 h | AUC0–inf ([6]; Plasma): 173,410.1±13,824.5 µg/L h | MRT0–inf ([6]; Plasma): 28.975 ± 1.238 h | AUC0–inf ([6]; Spleen): 8,993.1±1,534.3 µg/L h | MRT0–inf ([6]; Spleen): 7.756 ± 1.518 h | AUC0–inf ([6]; Tumor): 162,823.9±19,289.2 µg/L h | MRT0–inf ([6]; Tumor): 39.873 ± 4.549 h | T2/1 [6]: 10.516 ± 1.158 h | AUC0–inf in tumor relative to 10-HCPT solution ([6]; tumor): 7.76 fold | MRT0–inf in tumors compared with 10-HCPT solution ([6]; tumor): 4.31 fold | water solubility increase [7]: over 3,000 times

T2/1 [6]: 1.859 ± 1.385 h | AUC(0-inf) ([6]; heart): 11600 ng·h/mL | MRT inf ([6]; heart): 6.18 ± 1.5 h | AUC(0-inf) ([6]; kidney): 2090 ng·h/mL | MRT inf ([6]; kidney): 5.96 ± 1.09 h | AUC(0-inf) ([6]; liver): 28700 ng·h/mL | MRT inf ([6]; liver): 5.69 ± 0.845 h | AUC(0-inf) ([6]; lung): 130000 ng·h/mL | MRT inf ([6]; lung): 4.79 ± 0.648 h | AUC(0-inf) ([6]; plasma): 8410 ng·h/mL | MRT inf ([6]; plasma): 6.15 ± 0.964 h | AUC(0-inf) ([6]; spleen): 5040 ng·h/mL | MRT inf ([6]; spleen): 5.68 ± 0.771 h | AUC(0-inf) ([6]; tumor): 21000 ng·h/mL | MRT inf ([6]; tumor): 9.25 ± 1.03 h
Molecule: CC[C@@]1(O)C(=O)OCc2c1cc1n(c2=O)Cc2cc3cc(O)ccc3nc2-1 [10-HCPT, 10-Hydroxycamptothecin, reference compound]
body weight change (in words) [5, 8]: significant body weight loss | tumor growth inhibition effect (TIR) [5]: 63.85%±5.233
